Measurements pooled from the literature.
Lines come from different studies, so protocols differ.
ABL1 H396P phosphorylated: Tyrosine-protein kinase ABL1, phosphorylated (ABL1, Homo sapiens, UniProt P00519, H396P)
ABL1 M351T phosphorylated: Tyrosine-protein kinase ABL1, phosphorylated (ABL1, Homo sapiens, UniProt P00519, M351T)
ABL1 F317I phosphorylated: Tyrosine-protein kinase ABL1, phosphorylated (ABL1, Homo sapiens, UniProt P00519, F317I)
ABL1 H396P non-phosphorylated: Tyrosine-protein kinase ABL1, non-phosphorylated (ABL1, Homo sapiens, UniProt P00519, H396P)
ABL1 phosphorylated: Tyrosine-protein kinase ABL1, phosphorylated (ABL1, Homo sapiens, UniProt P00519)
ABL1 Y253F phosphorylated: Tyrosine-protein kinase ABL1, phosphorylated (ABL1, Homo sapiens, UniProt P00519, Y253F)
ABL1 Q252H phosphorylated: Tyrosine-protein kinase ABL1, phosphorylated (ABL1, Homo sapiens, UniProt P00519, Q252H)
ABL1 E255K phosphorylated: Tyrosine-protein kinase ABL1, phosphorylated (ABL1, Homo sapiens, UniProt P00519, E255K)

CN(CCCC(F)(F)F)c1nccc(-c2cnn3ncccc23)n1
remaining binding (Tyrosine-protein kinase ABL1 (ABL1, Homo sapiens, UniProt P00519, M351T); binding; 1 µM): 100%

Cc1cnc(Nc2ccc(C(=O)N3CCC(N4CCCC4)CC3)cc2)nc1-c1cc2ccccc2s1
remaining binding (ABL1 H396P phosphorylated; binding, competition with immobilised ligand; 1 µM): 0.9%

COc1cnc(Nc2cccc(S(N)(=O)=O)c2)nc1N1CCN(c2ccccc2)C(=O)C1
remaining binding (ABL1 M351T phosphorylated; binding, competition with immobilised ligand; 1 µM): 84%

CN(c1nccc(-c2cnn3ncccc23)n1)C1CC1
remaining binding (Tyrosine-protein kinase ABL1 (ABL1, Homo sapiens, UniProt P00519, F317L); binding; 1 µM): 100%

Nc1ncc2c(n1)-c1c([nH]c3ccc(C#CC4CC4)cc13)CCCC2
remaining binding (ABL1 F317I phosphorylated; binding, competition with immobilised ligand; 1 µM): 86%

C[C@@H](c1ccc(-n2cnc3c(N)ncnc32)cc1)N1CCc2nn(C)c(Cc3ccccc3)c2C1=O
remaining binding (ABL1 H396P non-phosphorylated; binding, competition with immobilised ligand; 0.1 µM): 13%

O=C(Nc1cnc(Oc2ccc(F)cc2)nc1)N1CCc2ncccc2[C@@H]1c1ccc(F)cc1
remaining binding (ABL1 phosphorylated; cell-free assay, competition with immobilised ligand; 1 µM): 94%

O=C(c1ccc(Nc2ncc(Cl)c(-c3ccc(Cl)s3)n2)cc1)N1CCC(N2CCCC2)CC1
remaining binding (Tyrosine-protein kinase ABL1, non-phosphorylated (ABL1, Homo sapiens, UniProt P00519, F317I); binding, competition with immobilised ligand; 1 µM): 97%

CNC(=O)[C@@H]1CC[C@@H](n2c(-c3ccc4cnccc4c3)nc3ccc(C(=O)NCc4cccc(C(N)=O)c4)cc32)C1
remaining binding (ABL1 F317I phosphorylated; binding, competition with immobilised ligand; 1 µM): 100%

COc1ccnn2ncc(-c3ccnc(N(C)C)n3)c12
remaining binding (Tyrosine-protein kinase ABL1 (ABL1, Homo sapiens, UniProt P00519, Y253F); binding; 1 µM): 79%

O=C(N1CCS(=O)(=O)CC1)N1C[C@H](c2ccc(OC(F)(F)F)cc2)C[C@H](c2nc(C3CC3)no2)C1
remaining binding (Tyrosine-protein kinase ABL1, non-phosphorylated (ABL1, Homo sapiens, UniProt P00519, T315I); cell-free assay, competition with immobilised ligand; 1 µM): 92%

O=C(c1ccc(Nc2nccc(-c3cc4ccccc4s3)n2)cc1)N1CCC(N2CCCC2)CC1
remaining binding (ABL1 Y253F phosphorylated; binding, competition with immobilised ligand; 1 µM): 6.2%

O=C(Nc1cccnn1)N1CC(C/C=C/c2cncc(Oc3ccc(C(F)(F)F)cn3)n2)C1
remaining binding (ABL1 phosphorylated; cell-free assay, competition with immobilised ligand; 1 µM): 82%

CCN1CCN(Cc2ccc(C(=O)Nc3ccc(C)c(Oc4ccc5c(c4)CC(=O)N5)c3)cc2C(F)(F)F)CC1
remaining binding (ABL1 H396P non-phosphorylated; binding, competition with immobilised ligand; 1 µM): 0.35%

Cc1nccc(COC(=O)N2C[C@@H]3[C@@H](CNC(=O)c4ccc5[nH]nnc5c4)[C@@H]3C2)n1
remaining binding (ABL1 M351T phosphorylated; cell-free assay, competition with immobilised ligand; 1 µM): 95%

O=C(NCC1CCOCC1)c1n[nH]cc1NC(=O)c1c(F)cccc1F
remaining binding (ABL1 Q252H phosphorylated; binding, competition with immobilised ligand; 1 µM): 83%

C[C@H]1CCN(c2nccc(-c3cnn4ncccc34)n2)C1
remaining binding (Tyrosine-protein kinase ABL1, non-phosphorylated (ABL1, Homo sapiens, UniProt P00519); binding; 1 µM): 86%

c1cncc(-c2cccc(Nc3nccc(NC4CCCCC4)n3)c2)c1
remaining binding (ABL1 H396P non-phosphorylated; binding, competition with immobilised ligand; 10 µM): 9%

CN(C)C(=O)Cn1cc(-c2nc(C3(c4ccc(-c5cnc(N)nc5)cc4)CC3)no2)cn1
remaining binding (ABL1 E255K phosphorylated; binding, competition with immobilised ligand; 1 µM): 100%

O=C(c1ccc(Nc2ncc(Cl)c(-c3cc4ccccc4s3)n2)cc1)N1CCC(N2CCCC2)CC1
remaining binding (Tyrosine-protein kinase ABL1, non-phosphorylated (ABL1, Homo sapiens, UniProt P00519, Q252H); binding, competition with immobilised ligand; 1 µM): 7.5%

COc1cnc(Nc2cccc(S(N)(=O)=O)c2)nc1N1CCN(c2ccccc2)CC1
remaining binding (Tyrosine-protein kinase ABL1, non-phosphorylated (ABL1, Homo sapiens, UniProt P00519, F317L); binding, competition with immobilised ligand; 1 µM): 95%

CN([C@@H]1CCc2c(CC(=O)O)c3cc(S(C)(=O)=O)ccc3n2C1)S(=O)(=O)c1ccc(F)cc1
remaining binding (ABL1 H396P non-phosphorylated; cell-free assay, competition with immobilised ligand; 1 µM): 55%

O=C(NCCCN1CCOCC1)c1ccc(Nc2nccc(-c3cc4ccccc4s3)n2)cc1
remaining binding (ABL1 Q252H phosphorylated; binding, competition with immobilised ligand; 1 µM): 58%

COc1ncc2cc3ccccc3nc2c1C#N
remaining binding (ABL1 H396P phosphorylated; cell-free assay, competition with immobilised ligand; 5 µM): 97%

CN1CCN(c2cnc3c(C4CCN(C(=O)c5ccc(OC(F)(F)F)cc5N)CC4)ncnc3c2)CC1
remaining binding (ABL1 E255K phosphorylated; binding, competition with immobilised ligand; 1 µM): 98%

N[C@H]1CCN(c2nccc(-c3cnn4ncccc34)n2)C1
remaining binding (Tyrosine-protein kinase ABL1 (ABL1, Homo sapiens, UniProt P00519, Q252H); binding; 1 µM): 59%

O=C(Nc1c[nH]nc1C(=O)NC1CCNCC1)c1cc(F)cc(F)c1
remaining binding (ABL1 Y253F phosphorylated; binding, competition with immobilised ligand; 1 µM): 100%

O=C(NCCCN1CCOCC1)c1ccc(Nc2ncc(Cl)c(-c3ccc(Cl)s3)n2)cc1
remaining binding (ABL1 phosphorylated; binding, competition with immobilised ligand; 1 µM): 36%

CC1=C(C#N)[C@@H](c2ccc3[nH]nc(C)c3c2)C(C#N)=C(c2ccc(Cl)cc2)N1
remaining binding (ABL1 Q252H phosphorylated; cell-free assay, competition with immobilised ligand; 1 µM): 100%

C=CC(=O)N1CCC(C(=O)NCC(=O)N2CCN(c3nc(-c4cnc(N)nc4C(F)F)nc(N4CCOCC4)n3)CC2)CC1
remaining binding (ABL1 H396P non-phosphorylated; binding, competition with immobilised ligand; 1 µM): 94%
